HKDC1 act: HKDC1 (human) hexokinase activation; recombinant HKDC1, G6PDH/diaphorase resazurin fluorescence; stronger effect = lower value; 0.056% of 340,000 active; AID 493187; activity change, negative = activation, % at 20 µM; Q2TB90;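 active = activation of 40% or more at 20 µM, a change of -40% or lower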
Target sequence (Q2TB90 whole entry, looked up): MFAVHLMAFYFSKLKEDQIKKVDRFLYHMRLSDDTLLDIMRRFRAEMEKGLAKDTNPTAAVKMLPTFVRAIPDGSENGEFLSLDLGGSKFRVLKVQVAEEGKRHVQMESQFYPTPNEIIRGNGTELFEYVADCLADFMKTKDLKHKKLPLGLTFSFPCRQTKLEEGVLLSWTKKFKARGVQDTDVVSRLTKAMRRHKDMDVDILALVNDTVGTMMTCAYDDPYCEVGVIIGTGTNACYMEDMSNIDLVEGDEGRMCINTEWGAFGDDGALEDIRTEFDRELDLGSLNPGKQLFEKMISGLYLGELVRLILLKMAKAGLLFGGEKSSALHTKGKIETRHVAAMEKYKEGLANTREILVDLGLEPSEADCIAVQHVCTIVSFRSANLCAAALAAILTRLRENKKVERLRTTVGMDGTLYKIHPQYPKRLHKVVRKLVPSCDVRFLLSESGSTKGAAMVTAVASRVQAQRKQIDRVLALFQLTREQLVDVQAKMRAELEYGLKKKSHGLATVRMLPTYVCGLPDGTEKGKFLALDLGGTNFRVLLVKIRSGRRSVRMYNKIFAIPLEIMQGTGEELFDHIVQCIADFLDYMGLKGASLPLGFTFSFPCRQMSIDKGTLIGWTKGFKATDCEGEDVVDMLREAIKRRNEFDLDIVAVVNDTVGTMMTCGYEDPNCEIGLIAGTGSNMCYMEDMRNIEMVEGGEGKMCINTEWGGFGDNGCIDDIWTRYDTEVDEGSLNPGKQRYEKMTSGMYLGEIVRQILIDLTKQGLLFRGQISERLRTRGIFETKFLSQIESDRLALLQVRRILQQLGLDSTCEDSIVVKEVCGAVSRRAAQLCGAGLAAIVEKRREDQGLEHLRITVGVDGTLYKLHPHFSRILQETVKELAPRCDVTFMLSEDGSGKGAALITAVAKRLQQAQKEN
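Material: in-house human HKDC1 enzyme, G6PDH and diaphorase coupling enzymes | Quantity: HKDC1 at 5 µg/mL final | Medium: Tris buffer at pH 8.0 containing MgCl2 | Compound dosing: 20 µM single dose | Schedule: 90 min reaction at room temperature, dark | Measured by: Resorufin fluorescence, 525/613 nm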
Numbers stand for hits; n = inactive. A selection follows.

SMILES | HKDC1 act
O=S(=O)(Nc1ccc(O)c2ccccc12)c1cccs1 | n
N=C1N(c2ccccc2)C(=S)C(=Nc2ccccc2)N1c1ccccc1 | -77
CC(C)C(=O)N(c1cc2sc(=O)oc2c2ccccc12)S(=O)(=O)c1cccs1 | n
Cc1cc(O)c(-c2cc(O)c(C)cc2O)cc1O | n
O=C1NN(c2ccc(F)c(Cl)c2)C(=O)/C1=C\c1cccc(OC(=O)c2cccs2)c1 | n
CC1C/C(=C\c2cccnc2)C(=O)/C(=C/c2cccnc2)C1 (stereo not drawn) | n
COc1cc(OC)cc(C(=O)NC(=S)NNC(=O)c2cnccn2)c1 | -42
Cc1cc(C)c(S(=O)(=O)/N=C2\C=C(Nc3ccc(C(=O)O)cc3)C(=O)c3ccccc32)c(C)c1 | n
CCc1c(C)c(C#N)c2nc3ccccc3n2c1NC | -66
O=C(O)CSc1cc(NS(=O)(=O)c2ccc(Cl)cc2)c2ccccc2c1O | n
CC(C)c1nc2oc3c(NCc4ccccn4)ncnc3c2c2c1COC(C)(C)C2 | n
CCNc1ccc(Br)cc(C(=O)/C=C/c2c(Cl)cccc2Cl)c1=O | n
COc1cc(NS(=O)(=O)c2ccc(NC(=O)c3ccc(F)cc3)cc2)ncn1 | -59
Cc1cc(C)n(-c2ccc(NC(=O)C3CCN(Cc4cc(C)c(C)o4)CC3)cc2)n1 | n
O=C(C1=C(c2ccccc2)C(=O)c2ccccc2C1=O)c1ccccc1 | n
Cc1nnc(N=c2ssnc2Cl)o1 | -88
CC(=NNC(=S)Nc1cccc(Cl)c1)c1ccccn1 | -46
CCOP(=O)(c1ccc(N(C)C)cc1)C(O)c1ccc(OC)cc1 (stereo not drawn) | n
COC1=CC(=O)C=C(OC)C1=O | n
CCOC(=O)C1=C(Cc2ccc(OC)cc2)C(=O)c2ccccc2C1=O | n
CCOC(=O)N1CCN(c2cc(NCCC(=O)O)c3c4c(onc24)-c2ccccc2C3=O)CC1 | n
COC(=O)c1sc(NC(=O)CSc2nc3nc(C)cc(C)n3n2)c(C(=O)OC)c1C | n
COc1cc(/C=C(\C#N)c2nc3ccc(C)cc3[nH]2)cc([N+](=O)[O-])c1O | n
O=C(O)c1cccc(-c2ccc(/C=c3/sc4nc5ccccc5n4c3=O)o2)c1 | n
O=C(O)c1cccc2cccc(-c3c4ccc(=O)c(O)c-4oc4c(O)c(O)ccc34)c12 | n
SMILES | HKDC1 act
C=CCOc1ccc(C=NNc2ccc(S(=O)(=O)Nc3ccccc3C(=O)O)cc2[N+](=O)[O-])cc1OC | n
COC(=O)CCC(=O)Nc1sc(Cc2ccccc2)c(C)c1C(N)=O | -44
CCCN(CCC)C(=S)NC(=O)c1ccc(-c2ccccc2)cc1 | -48
Cc1ccc(SSc2cc(C)ccc2N)c(N)c1 | -44
COc1ccc2c(c1)C(=NNC(=O)c1ccccn1)c1cc(OC)ccc1-2 | n
Cc1nc([N+](=O)[O-])c(Br)n1CC(=O)c1ccc2ccccc2c1 | n
CSc1nc(N(C)CCO)c2sc3nc(-c4ccco4)c4c(c3c2n1)CCC4 | n
O=C1C=CC(=O)C(CNc2ccc(C(=O)OCc3ccccc3)cc2)=C1 | n
Nc1ccc(N)c(C(=O)O)c1 | n
O=C1CSC(=S)N1N=Cc1ccccc1O | -42
Cc1ccc(C(=O)ONc2ccc(N=NC(=O)c3ccccc3O)cc2)cc1 | n
O=C(C1=C(O)C(=O)N(c2nc3ccc(Cl)cc3s2)C1c1ccco1)c1ccco1 (stereo not drawn) | n
Cc1ccc(S(=O)(=O)N(C(=O)c2ccncc2)c2ccc(OC(=O)c3ccncc3)c3ccccc23)c(C)c1 | n
COc1ccc([C@@H]2C[C@H](c3ccccc3)Oc3cc(OC)c(OC)c(OC)c32)cc1 | n
COc1ccc(C2=CC3=C(Br)C(=O)C(C)(OC(=O)C4CCCC4)C(=O)C3=CO2)cc1 (stereo not drawn) | n
CC(=NNC(=O)c1ccncc1)c1ccc(O)cc1O | -40
Cc1cc(C)nc(/N=c2/ssnc2Cl)c1 | -137
CC(NC(=O)c1sc2cc([N+](=O)[O-])ccc2c1Cl)C(C)(C)C (stereo not drawn) | -76
COc1ccc(-c2cc3ccccc3[nH]2)cc1 | n
Cc1cccc(N=C2NN=C(c3c(C)[nH]c4ccccc34)CS2)c1 | -41
CC(=NNC(=S)SCc1ccccc1)c1ccccn1 | -47
O=C(CCNC(=O)c1ccc([N+](=O)[O-])cc1)NCCC1=CCCCC1 | n
Cc1cccn2c(=O)c3cc(C(N)=S)c(=N)n(CCCN4CCOCC4)c3nc12 | -54
CN(C)Cc1cc(O)c(CN(C)C)cc1O | n
CCOC(=O)c1ccc(NC(=O)CSc2n[nH]c(-c3ccncc3)n2)cc1 | n
SMILES | HKDC1 act
CCCC(=O)N1CCN(Cc2ccc3c(c2)OCO3)CC1 | -57
COc1ncnc2c1oc1nc(C(C)C)c3c(c12)CC(C)(C)OC3 | n
CC(=NNc1nc2ccccc2o1)c1cc2ccccc2cn1 | -48
COC1=C(C)C(=O)C2=C(C1=O)C1C3CC4=C(C(=O)C(OC)=C(C)C4=O)C(CNC(=O)C(C)=O)N3C(C#N)C(C2)N1C (stereo not drawn) | n
N#CC1(NC(=O)COC(=O)c2cc(O)c3ccccc3c2O)CCCCC1 | n
CC(C)(C)c1nnc(N/N=C/c2cc(Br)ccc2O)n(N)c1=O | -43
O=C1OC(c2ccccc2)=N/C1=C/c1cccc(OC(=O)c2cccs2)c1 | n
Cn1c(/N=C/c2c(O)ccc3ccccc23)nc2ccccc21 | n
CCC(C)C(N)C1=NC(C(=O)N[C@@H](CC(C)C)C(=O)N[C@H](CCC(=O)[O-])C(=O)N[C@H](C(=O)N[C@H]2CCCCNC(=O)[C@H](CC(N)=O)NC(=O)[C@@H](CC(=O)[O-])NC(=O)[C@H](Cc3cnc[nH]3)NC(=O)[C@@H](Cc3ccccc3)NC(=O)[C@H]([C@@H](C)CC)NC(=O)[C@@H](CCCN)NC2=O)[C@@H](C)CC)CS1.[Zn+2] (stereo partly drawn) | n
CCOC(=O)C1=C(O)c2ccccc2C(=O)/C1=C\c1ccc(CC)cc1 | n
Cc1oc2c(c1C(=O)c1ccccc1)C(=O)C(=O)c1ccccc1-2 | n
Cc1ccc(C(=O)/C=C/c2cc(Br)cc(Br)c2O)o1 | n
O=C(CN1C(=O)/C(=C2\SC(=S)N(CCS(=O)(=O)O)C2=O)c2ccccc21)Nc1cccc(Br)c1 | n
COc1ccc(CN2C=C3C(=O)C(C)(OC(=O)C4CCCC4)C(=O)C=C3C=C2c2ccsc2)cc1 (stereo not drawn) | n
CCOC(=O)/C(=C\c1cccnc1)C(=O)c1cc(C(C)=O)c(Nc2ccccc2)s1 | n
CC(C)(C)n1[nH]c2c3c(ccc2c1=O)C(=O)c1ccccc1C3=O | n
CC(C)C(C(=O)O)N1C(=O)/C(=C/C=C/c2ccco2)SC1=S (stereo not drawn) | n
Cn1c2ccccc2c(=O)c2c(=O)n(-c3ccccc3)c(C3CCCCC3)nc21 | n
COC1=C(OC)C(=O)C(Sc2ccc3ccccc3c2)=CC1=O | n
CC1(C)Cc2ccccc2C2=NNC(=O)C2=N1 | n
O=C(/C=C/c1cccc(Cl)c1)c1ccc([N+](=O)[O-])o1 | n
N=C1/C(=C\c2ccc(-c3ccc(C(=O)O)cc3)o2)C(=O)N=C2SC=C(c3ccccc3)N12 | n
Fc1ccc(N2C(=S)SC(=Nc3ccccc3)C2=Nc2ccccc2)cc1 | -50
O=C(NNC(=O)c1cccnc1)NC1CCCCC1 | -60
O=C(CSc1nc(-c2ccc(F)cc2)nc2c1Cc1ccccc1O2)Nc1ccc(C(=O)O)cc1 | n
SMILES | HKDC1 act
c1ccc(Nc2cc(Nc3ccccc3)[nH]n2)cc1 | -47
O=C1NC(=S)N/C1=C/c1cc2c(cc1[N+](=O)[O-])OCO2 | -67
Cc1ccc2c(c1C)-c1c(ccc(C)c1C)C(=O)C2=O | n
O=C(CNC(=O)c1ccc2c(c1)OCCO2)N/N=C/c1ccc(O)cc1O | -51
Cc1ccc(-n2c3nc(=O)[nH]c(=O)c-3cc3cc([N+](=O)[O-])ccc32)cc1 | n
O=C(NCCc1ccccc1)C(c1cccs1)N(C(=O)CCl)c1ccc(Cl)cc1 (stereo not drawn) | n

Screens deposited in PubChem BioAssay by Sanford-Burnham Center for Chemical Genomics.
